Source: PubChem BioAssay
Ecoli rRNA inh: selective bacterial rRNA inhibition in E. coli; 350,000 compounds, 1.6% hits; E. coli WT GFP vs humanized-ribosome RFP mutants, fluorescence, 24 h; active compounds read low; DMSO median 0, no signal -100; GFP signal change (wild-type ribosome), % (concentration not given with the values); AID 720706;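 active = significant combined selectivity score with lowered wild-type GFP, culture density cut under 30%, mutant RFP and density less affected; inactive = any of these conditions unmet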
MT1-MMP act inh: blocks activation of human MT1-MMP; AID 651647; GFP/RFP ratio change, % at 20 µM; 360,000 compounds, 0.061% hits; HT1080 RFP-PRO-GFP cells, GFP/RFP ratio fluorescence, overnight; percent of plate control window, DMSO zero;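 active = GFP/RFP ratio change of at least 30% with cell ATP level not reduced by more than half and red fluorescence within 50% of control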
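Material – HT1080 RFP-PRO-GFP cells · Control set – DMSO wells and RFP-L50D-GFP cells · Incubation – overnight cell settling, then overnight compound exposure, 37 °C, 5% CO2 · Compound dosing – single-point 20 µM compound, 1% DMSO · Read-out – GFP/RFP fluorescence ratio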
SKN-1 inh: inhibitors of C. elegans SKN-1; C. elegans VP596 Pgst-4::GFP/RFP ratio, acrylamide-induced, 24 h; 360,000 compounds, 0.49% hits; inhibition, % at 21.8 µM;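 active = interference check ratio from 0.5 to 1.5 plus GFP to RFP signal ratio inhibition reaching or exceeding a fixed threshold, cut at about 30% in these data, passing the limit was not always enough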
hiPSC survival: hiPSC single-cell survival enhancement | 360,000 compounds, 0.044% hits | survival enhancement, % at 20 µM | ATPlite luminescence; 100% = ROCK inhibitor wells, 0% = DMSO | AID 602274; in the data active = survival enhancement above about 18%;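 note: cells exposed to compounds for 16 hours before the ATP read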
DAGLB inhibitor: diacylglycerol lipase beta (human) inhibition; 340,000 compounds, 0.059% hits; HEK293T DAGLB membrane lysate, EnzChek fluorogenic substrate; inhibition, % at 5.17 µM; in the data active = inhibition above about 34%
Target sequence (Q8NCG7 whole entry, looked up): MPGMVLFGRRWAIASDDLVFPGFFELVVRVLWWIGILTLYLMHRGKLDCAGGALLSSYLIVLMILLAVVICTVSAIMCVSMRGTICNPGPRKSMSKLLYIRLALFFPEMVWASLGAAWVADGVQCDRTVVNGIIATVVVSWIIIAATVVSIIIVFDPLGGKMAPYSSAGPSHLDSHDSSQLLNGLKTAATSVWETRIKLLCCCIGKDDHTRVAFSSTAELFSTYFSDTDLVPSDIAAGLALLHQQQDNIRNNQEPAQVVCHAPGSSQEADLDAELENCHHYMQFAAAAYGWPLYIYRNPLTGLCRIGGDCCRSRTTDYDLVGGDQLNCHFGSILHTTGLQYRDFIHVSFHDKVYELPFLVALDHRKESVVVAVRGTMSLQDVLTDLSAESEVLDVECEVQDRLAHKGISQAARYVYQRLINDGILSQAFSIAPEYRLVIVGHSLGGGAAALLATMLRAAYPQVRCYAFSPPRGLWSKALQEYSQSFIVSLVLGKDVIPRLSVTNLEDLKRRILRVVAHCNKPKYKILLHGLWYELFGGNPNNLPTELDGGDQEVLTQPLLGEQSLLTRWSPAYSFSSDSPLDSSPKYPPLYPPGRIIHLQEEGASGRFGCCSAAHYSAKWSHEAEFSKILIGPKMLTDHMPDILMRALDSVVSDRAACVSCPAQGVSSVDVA
Cneo AK release: Cryptococcus neoformans lysis via adenylate kinase release. C. neoformans lysis, adenylate kinase release luminescence, 4 h; normalised: neutral wells 0, clomiphene wells 100. lysis activity, % at 15 µM. 360,000 compounds, 0.2% hits. AID 651654;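 active = mean lysis activity across replicates of at least 80%, whatever share of replicates individually reach that level; inactive = mean lysis activity below 80%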
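Test system: log-phase Cryptococcus neoformans yeast cells. Input: 5 × 10^6 yeast cells/mL. Medium: fresh YPD growth medium. Doses: single dose. Incubation: static 4 h at 37 °C with compound, 1 h detection. Measured by: luminescent adenylate kinase detection reagent. Read-out: signal increase indicating cell lysis. Benchmarks: Clomiphene.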
AID977621: growth inhibition of wild-type GFP E. coli, dose response, H69 mutant RFP, cherry-pick; shares compounds with Ecoli rRNA inh; E. coli wild-type GFP strain growth, fluorescence, 24 h; activity change, negative = inhibition at 50 µM; 1,900 tested, under 10 active;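 active = Wild-type ribosome reporter drop at least double the humanized mutant ribosome reporter drop, growth loss under a set limit; inconclusive = no clear call, values can overlap the other calls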;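 note: wild-type GFP and H69 mutant RFP strains grown together 50/50 in each well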
AID977628: E. coli growth inhibition, wild-type GFP versus h24 humanized RFP strain, dose response, h24 mutant RFP vs wild-type GFP, cherry-pick. shares compounds with Ecoli rRNA inh. E. coli WT GFP strain growth, fluorescence, 24 h. activity change, negative = inhibition at 50 µM. 1,900 tested, under 10 active;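 active = compound lowering the normal-ribosome reporter at least twice as much as the humanized-ribosome reporter, growth loss under a set limit; inconclusive = no clear call, values can overlap the other calls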;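 note: wild-type GFP and h24 humanized RFP strains co-cultured 1 to 1 per well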
Each line names hits and unclear results; the compound was inactive in the other large screens (follow-up assays come after a bar, where shown); ! = a repeat was not active. Compounds with a hit are over-represented: about 1.8% of the library has one in this group of screens.

Cc1ccc(C2C(C#N)=C(N)Oc3cc(N)ccc32)cc1 (stereo not drawn)	none
COc1ccccc1S(=O)(=O)N[C@@H]1CC[C@@H](CC(=O)NCc2cccc(F)c2)O[C@H]1CO	none (no result: MT1-MMP act inh, SKN-1 inh, hiPSC survival, DAGLB inhibitor)
C[C@@H]1CCCCO[C@@H](CN(C)C(=O)Nc2ccc3c(c2)OCO3)[C@H](C)CN([C@H](C)CO)C(=O)c2cc(NC(=O)Nc3cccc4ccccc34)ccc2O1	none (no result: MT1-MMP act inh, SKN-1 inh, hiPSC survival, DAGLB inhibitor, Cneo AK release)
CC(C)(C)c1ccc(C(CC(=O)O)NC(=O)Cc2ccc(Cl)cc2)cc1 (stereo not drawn)	Ecoli rRNA inh -24 | AID977621 inactive | AID977628 inconclusive
Cc1cccc(-c2ccc([C@H]3[C@@H](CO)N4CCCCN(S(=O)(=O)c5ccccc5C)C[C@H]34)cc2)c1	none (no result: MT1-MMP act inh, SKN-1 inh, hiPSC survival, DAGLB inhibitor) | AID977621 inactive
Cc1noc(C)c1NC(=O)N(C)C[C@H]1Oc2cc(C#CCC3CCCC3)ccc2S(=O)(=O)N([C@@H](C)CO)C[C@H]1C	none (no result: MT1-MMP act inh, SKN-1 inh, hiPSC survival, DAGLB inhibitor)
O=[N+]([O-])c1cccnc1N1CCOCC1	none (no result: Ecoli rRNA inh, Cneo AK release)
COC(=O)c1cccc(CN2C(=O)SC(Nc3ccc(C)cc3)C2=O)c1 (stereo not drawn)	Ecoli rRNA inh -16.5 (no result: Cneo AK release) | AID977621 inactive | AID977628 inconclusive
C[C@@H]1CN([C@H](C)CO)C(=O)Cc2cc(NC(=O)Cn3cnnn3)ccc2O[C@@H]1CN(C)Cc1ccc(C(=O)O)cc1	none (no result: MT1-MMP act inh, SKN-1 inh, hiPSC survival, DAGLB inhibitor)
Cc1ccc(N2C(=O)NC(NS(=O)(=O)c3ccccc3)(C(F)(F)F)C2=O)cc1C (stereo not drawn)	Ecoli rRNA inh -17.2 | AID977621 inactive
CC1CCc2c(sc3ncn4c(SCC(=O)NCc5ccco5)nnc4c23)C1 (stereo not drawn)	Ecoli rRNA inh -20 | AID977621 inactive | AID977628 inactive
C[C@@H]1CCCCO[C@H](CN(C)C(=O)CCC(F)(F)F)[C@H](C)CN([C@@H](C)CO)C(=O)c2cc(NC(=O)CCCN(C)C)ccc2O1	none (no result: MT1-MMP act inh, SKN-1 inh, hiPSC survival, DAGLB inhibitor)
O=C(N[C@H]1CC1c1ccccc1)c1ccc([N+](=O)[O-])cc1 (stereo partly drawn)	Ecoli rRNA inh -28.1 (no result: Cneo AK release) | AID977621 inconclusive | AID977628 inactive
C[C@H]1CCCCO[C@H](CN(C)C(=O)C2CCCCC2)[C@@H](C)CN([C@@H](C)CO)C(=O)c2cc(NS(=O)(=O)c3cn(C)cn3)ccc2O1	none (no result: MT1-MMP act inh, SKN-1 inh, hiPSC survival, DAGLB inhibitor)
Cn1cccc1-c1cc(C(=O)N/N=C/c2ccc(F)cc2)[nH]n1	none
O=C(Nc1cccc(O)c1)c1cccc(C(=O)Nc2cccc(O)c2)c1	none
O=C(NCCO)N1c2ccccc2Sc2ccccc21	none
CN(C)S(=O)(=O)N1CCN(c2cc(Cl)ccc2Cl)CC1	none (no result: Ecoli rRNA inh)
CCN(CC(=O)Nc1ccc(NC(C)=O)cc1)C(=O)/C=C/c1ccccc1	none
O=C(Nc1cccc(O)c1)c1cccc(S(=O)(=O)Nc2cccc(O)c2)c1	Ecoli rRNA inh -16.1 | AID977621 inactive | AID977628 inactive
O=S1(=O)c2ccccc2C(O)(c2ccccc2)c2ccccc21	Ecoli rRNA inh -21.0 | AID977628 inconclusive
CCOc1cccc(-c2cc(-c3n[nH]c(=S)n3CC)c3ccccc3n2)c1	Ecoli rRNA inh -36.6 | AID977621 inactive | AID977628 inconclusive
